Results published in ChEMBL document CHEMBL1125800, “Design of potent linear PAF antagonists” (J Med Chem, 1991).

What was measured:
Assay type in all cases: functional
Rattus norvegicus [1] = assay: In vivo inhibition of PAF induced hypotension in rats after intravenous administration.; conditions: read-out: ID50 (the source's name)
Method in brief: (§1)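 Male Sprague-Dawley rats (180–220 g) were anesthetized with pentobarbital (50 mg/kg ip), with carotid blood pressure recorded. Compound was given iv in saline (1 mL/kg) via a femoral vein 3 min before PAF (0.5 µg/kg iv). Controls received vehicle. Percent inhibition of hypotension versus controls gave ID50 by linear regression over ≥4 doses, each the mean of ≥2 experiments.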

Oryctolagus cuniculus = organism: Oryctolagus cuniculus; assay: In vitro inhibition of platelet aggregation (rabbit) induced by PAF
Method in brief: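 Aggregation of platelet-rich plasma, obtained by spinning blood at 250 g for 10 min at 4 °C. The PRP was diluted with platelet-poor plasma (3000 g, 10 min) to […]. Aggregation was triggered with C18-PAF at 1.5 × 10⁻⁸ M and read on an aggregometer. IC50 was taken by linear regression from one curve of ≥4 concentrations, each the mean of 1–3 experiments.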

Rattus norvegicus [2] = assay: In vivo inhibition of PAF induced hypotension in rats after intravenous administration; conditions: read-out: ID50 (the source's name); method in brief: as §1

SMILES	ED50 (Rattus norvegicus [1]) [mg/kg]	IC50 (Oryctolagus cuniculus; Oryctolagus cuniculus) [nM]	ED50 (Rattus norvegicus [2]) [mg/kg]	IC50 (Oryctolagus cuniculus) [nM]
CCCCCCCCCCCCCCCCNC(=O)OCCSCCOC(=O)N(Cc1cccc[n+]1CC)C(C)=O.[I-]	0.01	14		
CCCCCCCCCCCCCCCNC(=O)OCCOCCOC(=O)N(Cc1cccc[n+]1CCC)C(C)=O		230		
CCCCCCCCCCCCCCCCCCNC(=O)OCC(COC(=O)N(Cc1cccc[n+]1CC)C(C)=O)OC.[Cl-] (centres undefined) [CV-6209]		12	0.0078	
CCCCCCCCCCCCCCCCCNC(=O)OCCSCCOC(=O)N(Cc1cccc[n+]1CC)C(=O)CCCCCCCCCCCCCCC.[I-]	> 5	8700		
CCCCCCCCCCCCCCCNC(=O)OCCOCCOCCOC(=O)N(Cc1cccc[n+]1CC)C(C)=O.[I-]	0.028	12		
CCCCCCCCCCCCCCCCCNC(=O)OCCSCCOC(=O)N(Cc1cccc[n+]1CC)C(=O)OCC.[I-]	0.028	18		
CCCCCCCCCCCCCCCCCNC(=O)OCCSCCOC(=O)N(Cc1cccc[n+]1CC)C(=O)C(C)(C)C.[I-]	0.33	150		
CCCCCCCCCCCCCCCCCCNC(=O)OCCOCCOC(=O)N(Cc1cccc[n+]1CC)C(C)=O.[I-]	0.019	18		
CCCCCCCCCCCCCCCCCNC(=O)OCCOCCOC(=O)N(Cc1cccc[n+]1CC)C(C)=O		17		
CC[n+]1ccccc1CN(C(C)=O)C(=O)OCCOCCOC(=O)C(C)(C)C.[I-]	> 5	1700		
CCCCCCCCCCCCCCCCCCNC(=O)OCC(COC(=O)N(Cc1cccc[n+]1CC)C(C)=O)OC.[I-] (centres undefined)	0.011			11
CCCCCCCCCCCCCCCCCNC(=O)OCC[S+]([O-])CCOC(=O)N(Cc1cccc[n+]1CC)C(C)=O.[I-] (centres undefined)	0.025	27		
CCCCCCCCCCCCCCCNC(=O)OCC1COC(COC(=O)N(Cc2cccc[n+]2CC)C(C)=O)O1.[I-] (centres undefined)	0.085	7.5		
CCCCCCCCCCCCCCCCCCOC(=O)N(Cc1cccc[n+]1CC)C(C)=O.[I-]	0.17	870		
CCCCCCCCCCCCCCCNC(=O)OCCOCCOC(=O)CCCCC[n+]1ccsc1.Cc1ccc(S(=O)(=O)[O-])cc1	> 5	12000		
CCCCCCCCCCCCCCCNC(=O)OCC1CCC(COC(=O)N(Cc2cccc[n+]2CC)C(C)=O)O1.[I-] (centres undefined)	0.098	72		
CCCCCCCCCCCCCCCNC(=O)OCCSCCOC(=O)N(Cc1cccc[n+]1CC)C(C)=O.[I-]	0.04	8.4		
CCCCCCCCCCCCCCCCCCCCCCOC(=O)N(Cc1cccc[n+]1CC)C(C)=O.[I-]	0.53	1400		
CCCCCCCCCCCCCCCNC(=O)OCCCCCOC(=O)N(Cc1cccc[n+]1CC)C(C)=O		24		
CCCCCCCCCCCCCCCNC(=O)OCCOCCOC(=O)N(Cc1cccc[n+]1CC)C(=O)OCC		23		

SMILES	ED50 (Rattus norvegicus [1]) [mg/kg]	IC50 (Oryctolagus cuniculus; Oryctolagus cuniculus) [nM]	ED50 (Rattus norvegicus [2]) [mg/kg]	IC50 (Oryctolagus cuniculus) [nM]
CC[n+]1ccccc1CN(C(C)=O)C(=O)OCCOCCOC(=O)NCC1CCCCC1		2000		
CCCCCCCCCCCCCCCCCNC(=O)OCCS(=O)(=O)CCOC(=O)N(Cc1cccc[n+]1CC)C(C)=O.[I-]	0.019	11		
CCOC(=O)N(Cc1cccc[n+]1CC)C(C)=O.[I-]	> 5	24000		
CCCCCCCCCCCCCCCCCNC(=O)OCCSCCOC(=O)N(Cc1cccc[n+]1CC)C(=O)c1ccccc1OC.[I-]	0.019	9.1		
CCCCCCCCCCCCCCCNC(=O)OCCOCCOC(=O)N(Cc1cccc[n+]1CC)C(C)=O		22		
CCCCCCCCCCCCCCCCCCCCOC(=O)N(Cc1cccc[n+]1CC)C(C)=O.[I-]	0.33	160		
CCCCCCCCCCCCCCCCCCNC(=O)OCCCOC(=O)N(Cc1cccc[n+]1CC)C(C)=O.[I-]	0.02	23		
CCCCCCCCCCCCCCCCCCOCCSCCOC(=O)N(Cc1cccc[n+]1CC)C(C)=O		15		
CCCCCCCCCCCCCCCCCCNC(=O)OCCSCCOC(=O)N(Cc1cccc[n+]1CC)C(C)=O.[I-]	0.015	5.9		
CCCCCCCCCCCCCCCCCNC(=O)OCCSCCOC(=O)N(Cc1cccc[n+]1CC)C(C)=O [listing 1 of 3 here]				8.6
CCCCCCCCCCCCCCCCCCOCCOCCOC(=O)N(Cc1cccc[n+]1CC)C(C)=O.[I-]	0.024	22		
CCSCCOC(=O)N(Cc1cccc[n+]1CC)C(C)=O.[I-]	0.37	190		
CC[n+]1ccccc1CN(C(C)=O)C(=O)OCCOCCOC(=O)NCCCc1ccccc1		1300		
CCCCCCCCCCCCCCCCOCCSCCOC(=O)N(Cc1cccc[n+]1CC)C(C)=O		5.1		
CCCCCCCCCCCCCCCCCNC(=O)OCCSCCOC(=O)N(Cc1cccc[n+]1CC)C(C)=O [listing 2 of 3 here]				5.6
CCCCCCCCCCCCCCCCCNC(=O)OCCOCCOC(=O)N(Cc1cccc[n+]1C)C(C)=O		55		
CCCCCCCCCCCCCCCCCNC(=O)OCCOCCOC(=O)N(Cc1cccc[n+]1CC)C(=O)OCC		8.8		
CCCCCCCCCCCCCCCNC(=O)OCC1OCC(COC(=O)N(Cc2cccc[n+]2CC)C(C)=O)O1.[I-] (centres undefined)	0.11	26		
CCCCCCCCCCCCCCCCCNC(=O)OCCSCCOC(=O)N(Cc1cccc[n+]1CC)C(C)=O [listing 3 of 3 here]				12
